NSD2 HMT inh = NSD2 (human) methyltransferase inhibition; O96028; NSD2 peptide methylation, AlphaScreen, 120 min; inhibition, % at 12.5 µM; actives 0.54% (n = 310,000)
CDK5 p35 inh = CDK5/p35 (human) kinase inhibition; Recombinant CDK5/p35, ADP-Glo luminescence, 60 min; inhibition, % at 10 µM; actives 0.01% (n = 330,000);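 active means highest replicate inhibition of at least 50% and at least 75% of replicates reaching 50%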;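 further: plate controls were DMSO neutral control for no effect and GW8510 at 10 µM for full effect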
SR-BI DiI-HDL act = enhances SR-BI lipid uptake from DiI-HDL; activation, % at 12.5 µM; CHO ldlA[mSR-BI] cells, DiI-HDL uptake fluorescence, 3 h; 100 = double the neutral-control signal; actives 0.096% (n = 320,000);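 active means mean replicate activation of at least 60% and every replicate at or above 60%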;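 further: 0% = median plate neutral-control signal and 100% = twice that signal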
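Test system: SR-BI-overexpressing, LDLR-lacking CHO cells; Medium: Ham's F12 with 0.5% BSA, HEPES 25 mM, pH 7.4; Schedule: 3 h, 37 °C; Technique: bottom-read fluorescence, 550/595 nm.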
DYRK1A inh = Dyrk1A (rat) kinase inhibition | inhibition, % at 12.5 µM | Q63470 | actives 0.43% (n = 310,000) | ADP-Glo luminescence, NFATc1 peptide;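 further: plate controls were vehicle with enzyme for no effect and no enzyme for full effect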
dFosB activator = enhances mouse delta FosB homodimer DNA binding. purified delta FosB, TAMRA-CDK5 oligo fluorescence polarization; percent of positive-control signal above neutral wells. P13346. activation, % at 25 µM. actives 0.99% (n = 340,000);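 active means mean activation above about 17%, with every replicate also reaching it, limit read from the data, passing the limit was not always enough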
SR-BI DiI inh = inhibitors of mouse SR-BI mediated HDL lipid uptake; Q61009; ldlA[mSR-BI] CHO cells, DiI-HDL uptake fluorescence, 3 h; inhibition, % at 12.5 µM; actives 0.96% (n = 320,000); AID 488896;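 active means mean replicate inhibition of at least 70% and a set share of replicates each scoring 70 or more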;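 further: 0% = median of neutral control wells and 100% = median of positive control wells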
Target sequence (Q61009 whole entry, looked up): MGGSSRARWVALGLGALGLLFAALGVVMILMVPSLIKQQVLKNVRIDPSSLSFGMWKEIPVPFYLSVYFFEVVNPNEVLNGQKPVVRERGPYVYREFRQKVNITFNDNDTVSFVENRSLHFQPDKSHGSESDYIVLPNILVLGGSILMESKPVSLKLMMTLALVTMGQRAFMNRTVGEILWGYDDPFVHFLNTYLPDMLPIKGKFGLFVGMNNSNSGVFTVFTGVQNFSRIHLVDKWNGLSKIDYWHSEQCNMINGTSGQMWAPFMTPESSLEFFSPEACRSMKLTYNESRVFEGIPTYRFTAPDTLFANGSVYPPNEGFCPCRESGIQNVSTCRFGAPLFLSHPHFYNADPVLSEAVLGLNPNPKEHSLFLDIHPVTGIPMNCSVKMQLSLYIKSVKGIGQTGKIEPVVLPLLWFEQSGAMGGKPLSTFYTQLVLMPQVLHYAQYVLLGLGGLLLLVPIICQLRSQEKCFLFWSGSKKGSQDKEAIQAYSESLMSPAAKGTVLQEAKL
Alpha artifact = interferes with AlphaScreen signal, flagging NSD2 false positives; shares compounds with NSD2 HMT inh; AlphaScreen artifact counterscreen, preloaded methylated H4 peptide; AC35, µM (top dose mostly 10 µM), for inactives: at the highest dose activity change, negative = signal loss; actives 9.4% (n = 1,500); AID 1053174; call rule not given here
* = called active by the depositor; ? = inconclusive; / = not tested or not shown. In the library only some 2.5% were active in any assay of this set; here they are far more common. Unless noted, no stated cut-off is given here; in the data, active means inhibition above about 50%; inactive means the rest.

SMILES	NSD2 HMT inh	CDK5 p35 inh	SR-BI DiI-HDL act	DYRK1A inh	dFosB activator	SR-BI DiI inh	Alpha artifact
CCOC(=O)CN(C(=O)COc1nc(-c2ccccc2)cc(C)c1C#N)c1ccccc1	71*	1	-18	0	-1	18	-1%
COc1cccc(/C=C/C(=O)OCC(=O)c2ccc3c(c2)NC(=O)CO3)c1OC	0	-2	-13	6	-11	13	/
Cc1ccc(C(=O)Nc2ccc(NC(=O)c3ccc(C)o3)cc2)o1	1	0	/	-5	-1	/	/
Cn1cc(C(=O)c2ccc(Cl)cc2Cl)cc1C(=O)N/N=C(\N)COc1ccc(Cl)cc1	0	-1	/	-1	0	/	/
CN=C1S/C(=C\c2ccc(O)c(OC)c2)C(=O)N1C	-2	/	/	/	/	/	/
CCOC(=O)CCCCC(=O)c1[nH]c(=O)[nH]c1CSc1nc(C)cc(=O)[nH]1	106*	3	15	-8	1	-15	-9%
COc1cc(C2C(C#N)=C(N)N(N(C)C)C3=C2C(=O)CC(C)(C)C3)ccc1O (stereo unspecified)	-3	0	15	1	1	-15	/
CCCCCCCN1C2=NCCCN2c2ccccc21	-1	-3	-3	-1	-8	3	/
Cc1ccc(NC(=O)c2sc3nc4c(c(-c5ccco5)c3c2N)CCC4)cc1	-2	0	-36	-7	-8	36	/
CCCCn1c(N)c(-c2nc3ccccc3o2)c2c([N+](=O)[O-])nn(C)c(=O)c21	3	-1	-9	1	-15	9	/
COC(=O)NNC(=O)c1ccccc1OC	-3	-2	/	-5	-5	/	/
COc1ccc(Nc2cc(C)nc(N)n2)cc1	-1	0	-2	1	-1	2	/
COc1ccc(C(=O)NCc2nnc(SCC(=O)Nc3cc(C)cc(C)c3)o2)cc1OC	75*	-2	-20	-2	-8	20	-3%
COc1ccc(-c2csc(N(CCCN(C)C)C(=O)c3ccccc3Cl)n2)cc1	58*	-1	-2	5	16	2	-6%
CNCCCOc1ccc2c(c1)CCC2	61*	0	21	3	6	-21	-4%
CNC(=O)COC(=O)CCC(=O)c1cccs1	32	0	24	10	-5	-24	/
C=CCN(CC=C)Cc1c(O)ccc2c1oc(=O)c1ccccc12	51*	3	-18	31	-23	18	11%
Cc1ccc(NS(=O)(=O)c2cc(-c3n[nH]c(=O)c4ccccc34)ccc2C)cc1	-2	-1	-14	3	-1	14	/
O=C(/C=C/c1ccc(F)cc1)Nc1ccc(S(=O)(=O)N2CCOCC2)cc1	0	0	-21	-3	-16	21	/
O=C(O)c1cc(S(=O)(=O)NC23CC4CC(CC(C4)C2)C3)ccc1Cl	0	2	/	4	1	/	/
CCOc1cc(/C=C2\C(=O)NN(c3ccccc3)C2=O)cc([N+](=O)[O-])c1O	111*	-17	4	-5	-6	-4	-10%
O=C1C=C(N2CCCCC2)c2ccccc2C1=O	114*	/	/	/	/	/	0%
COc1ccc(-c2csc(Nc3ccc(S(=O)(=O)Nc4cc(OC)nc(OC)n4)cc3)n2)cc1	/	0	22	-3	-11	-22	/
CC(C)(C)OC(=O)N[C@@H](COCc1ccccc1)C(=O)N[C@@H](CO)[C@H](O)[C@@H]1C[C@@H]1C(=O)NC1CCCCC1	/	-2	13	5	1	-13	/
COc1ccc(CNC(=O)CCNC(=O)C2CCN(S(=O)(=O)c3ccc(OC)cc3)CC2)cc1	-2	/	/	/	/	/	/
SMILES	NSD2 HMT inh	CDK5 p35 inh	SR-BI DiI-HDL act	DYRK1A inh	dFosB activator	SR-BI DiI inh	Alpha artifact
O=c1ccc2cc(S(=O)(=O)Nc3ccc(Br)cc3)ccc2o1	-2	-1	12	/	3	-12	/
COc1ccc(CNC(=O)CCCN2C(=O)NC3(CCCC3)C2=O)cc1	58*	1	21	/	6	-21	-5%
COc1cccc(=O)c2c(C)n(-c3ccc(C(=O)O)cc3)c(C)c12	79*	0	12	11	-9	-12	-8%
CCN(C(=O)COC(=O)c1ccc([N+](=O)[O-])o1)C1CCCCC1	69*	0	16	/	1	-16	-4%
NC(=O)c1nsc(C(=O)N(c2ccccc2)C(C(=O)NC2CCCC2)c2ccncc2)c1N (stereo unspecified)	4	-2	/	4	-5	/	/
COCCN=c1scc(-c2ccc3c(c2)NC(=O)CO3)n1/N=C(\C)c1ccc(O)cc1	6	-2	-71	-6	-4	?	/
CCCCn1c(NS(=O)(=O)c2ccccc2)c(S(=O)(=O)c2ccc(C)cc2)c2nc3ccccc3nc21	102*	-5	-5	9	4	5	-2%
C[C@H](CO)N1C[C@H](C)[C@@H](CN(C)Cc2ccc3c(c2)OCO3)Oc2c(NC(=O)Cc3ccccc3)cccc2C1=O	/	1	-37	-15	-7	37	/
O=S(=O)(O)c1cccc2c(N=Nc3ccc(O)c4ncccc34)cccc12	66*	-2	-26	0	-14	26	-13%
Cc1cccc(C(=O)Nc2cccc(-c3cnc4ccccc4n3)c2)c1	57*	1	-13	-1	-22	13	-2%
CCCCc1c(O)nc(SCC(=O)O)[nH]c1=O	1	0	24	-8	1	-24	/
O=C(COC(=O)c1ccc([N+](=O)[O-])o1)NC1CCS(=O)(=O)C1 (stereo unspecified)	74*	-2	22	-5	-4	-22	1%
COC(=O)c1nn(C)c(=O)[nH]c1=O	51*	-1	8	-3	-1	-8	1%
COc1ccc(-c2csc(Nc3ccc(S(=O)(=O)Nc4cc(C)on4)cc3)n2)cc1C	63*	-1	-17	3	-11	17	-2%
CCCC(CCC(=O)Nc1cccc([N+](=O)[O-])c1)C(=O)O (stereo unspecified)	83*	1	6	2	-8	-6	-1%
COc1ccc(CNC(=O)c2nnn(-c3cccc(C(F)(F)F)c3)c2N)cc1	51*	0	16	-6	-16	-16	2%
CC1(C)Cc2cccc(OCC(=O)O)c2O1	54*	1	8	3	3	-8	-1%
CS(=O)(=O)N1CCCCC1c1cc(C(=O)Nc2cccc3c2CCCC3)no1 (stereo unspecified)	0	/	/	/	/	/	/
O=C(Nc1ccc(F)cc1)Nc1ccc(N2CCOCC2)c2nonc12	12	1	-47	10	5	47	/
Cc1ccc2nc(-c3ccc(O)c(O)c3)cn2c1	55*	15	19	34	1	-19	-11%
O=C(NCCc1c[nH]c2ccccc12)[C@H](Cc1c[nH]c2ccccc12)NC1(C(=O)NC2CCCCC2)CCCCCCC1	-2	/	/	/	/	/	/

From PubChem BioAssay
